Test results from ChEMBL document CHEMBL4732106, “Paracetamol analogues conjugated by FAAH induce TRPV1-mediated antinociception without causing acute liver toxicity” (Eur J Med Chem, 2021).
Calls of active or inactive are those of the source. The rule behind the calls is not given here.

Columns and labels:
[1] = system: Mus musculus; assay: Antipyretic activity against LPS-induced C57BL/6 mouse model of hyperthermia assessed as PGE2 level in diencephalon at 100 mg/kg, ip measured after 40 mins by LC-MS/MS analysis relative to control; format: functional
Outline: (§1)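 Male C57BL/6 mice got LPS (E. coli O111:B4, 100 μg kg⁻¹ i.p.) or saline, then 3 h later the drug i.p. in Ringer's acetate vehicle. Diencephalon was taken 40 min later and homogenized in Tris/EDTA/ascorbate with 10 μM MAFP and 100 μM ibuprofen. Prostanoids were quantified by negative-ion LC-MS/MS and expressed as % of LPS + vehicle. n = 6.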

[2] = system: Mus musculus; assay: Antipyretic activity against LPS-induced C57BL/6 mouse model of hyperthermia assessed as TXB2 level in diencephalon at 100 mg/kg, ip measured after 40 mins by LC-MS/MS analysis relative to control; format: functional; outline: as §1
[3] = Inhibition of prostanoid synthesis in FAAH-/- mouse assessed as PGE2 level in diencephalon at 150 mg/kg, ip measured after 40 mins by LC-MS/MS analysis relative to control; format: functional; parameters: scale not given: the % may be the effect or the level left
Outline: (§2)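 In a separate set, FAAH+/+ (n = 10–11) and FAAH-/- (n = 5) mice received LPS 100 μg kg⁻¹ i.p., then paracetamol 150 mg kg⁻¹ i.p. 3 h later. Diencephalic PGE2, PGF2α, 6-keto-PGF1α and TXB2 were measured by negative-ion LC-MS/MS and expressed as % of febrile vehicle-treated animals. Values below the detection limit were set to 1/4 of that limit.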

[4] = system: Mus musculus; assay: Antipyretic activity against LPS-induced C57BL/6 mouse model of hyperthermia assessed as 6-keto-PGF1alpha level in diencephalon at 100 mg/kg, ip measured after 40 mins by LC-MS/MS analysis relative to control; format: functional; outline: as §1
[5] = system: Mus musculus; assay: Antipyretic activity against LPS-induced C57BL/6 mouse model of hyperthermia assessed as PGF2alpha level in diencephalon at 100 mg/kg, ip measured after 40 mins by LC-MS/MS analysis relative to control; format: functional; outline: as §1
[6] = Inhibition of prostanoid synthesis in FAAH+/+ mouse assessed as PGE2 level in diencephalon at 150 mg/kg, ip measured after 40 mins by LC-MS/MS analysis relative to control; format: functional; parameters: scale not given: the % may be the effect or the level left; outline: as §2
[7] = Inhibition of prostanoid synthesis in FAAH-/- mouse assessed as TXB2 level in diencephalon at 150 mg/kg, ip measured after 40 mins by LC-MS/MS analysis relative to control; format: functional; parameters: scale not given: the % may be the effect or the level left; outline: as §2
[8] = Inhibition of prostanoid synthesis in FAAH+/+ mouse assessed as 6-keto-PGF1alpha level in diencephalon at 150 mg/kg, ip measured after 40 mins by LC-MS/MS analysis relative to control; format: functional; parameters: scale not given: the % may be the effect or the level left; outline: as §2
[9] = Hepatotoxicity in C57BL/6 mouse assessed as centrilobular necrosis at 300 mg/kg, ip measured after 12 hrs by H and E staining based microscopic analysis; format: toxicity, organism-based; settings: in vivo
Outline: (§3)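 Male C57BL/6 mice (8 weeks) were fasted 12–16 h, then given 300 mg kg⁻¹ i.p. in saline. At 12 h, blood was taken for serum ALT/AST (automated analyser). The left medial liver lobe was fixed in 4% formaldehyde, cryosectioned at 10 μm and stained with H&E. The ALT/AST ratio was tested against 1. Mean ± SEM, n = 6–7.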

[10] = Inhibition of prostanoid synthesis in FAAH-/- mouse assessed as PGF2alpha level in diencephalon at 150 mg/kg, ip measured after 40 mins by LC-MS/MS analysis relative to control; format: functional; parameters: scale not given: the % may be the effect or the level left; outline: as §2
[11] = Hepatotoxicity in C57BL/6 mouse assessed as change in ALT level at 300 mg/kg, ip measured after 12 hrs; format: toxicity, organism-based; settings: in vivo; outline: as §3
[12] = Inhibition of prostanoid synthesis in FAAH+/+ mouse assessed as TXB2 level in diencephalon at 150 mg/kg, ip measured after 40 mins by LC-MS/MS analysis relative to control; format: functional; parameters: scale not given: the % may be the effect or the level left; outline: as §2
[13] = system: Mus musculus; assay: Antipyretic activity against LPS-induced C57BL/6 mouse model of hyperthermia assessed as reduction in body temperature at 100 mg/kg, ip measured after 75 mins; format: functional, organism-based
Outline: (§4)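 Male C57BL/6 mice carried telemetry and recovered ≥1 week before use, housed at 29 °C ambient (near-thermoneutral). LPS 100 μg kg⁻¹ i.p. or saline was given, then drug or Ringer's acetate vehicle i.p. 3 h later. Core temperature was recorded continuously and analysed at the nadir time point. n = 4–9 per group.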

[14] = Inhibition of prostanoid synthesis in FAAH+/+ mouse assessed as PGF2alpha level in diencephalon at 150 mg/kg, ip measured after 40 mins by LC-MS/MS analysis relative to control; format: functional; parameters: scale not given: the % may be the effect or the level left; outline: as §2
[15] = Inhibition of prostanoid synthesis in FAAH-/- mouse assessed as 6-keto-PGF1alpha level in diencephalon at 150 mg/kg, ip measured after 40 mins by LC-MS/MS analysis relative to control; format: functional; parameters: scale not given: the % may be the effect or the level left; outline: as §2
[16] = Prodrug conversion in FAAH-/- mouse brain assessed as N-arachidonoyl conjugate level per g protein at 0.1 mM measured after 20 mins by LC-MS/MS analysis; format: ADME, tissue-based; settings: in vitro, 100 µM
Outline: (§5)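 Brains from FAAH+/+ or FAAH-/- mice were homogenized in ice-cold 10 mM Tris with 1 mM EDTA and 0.3 mM ascorbic acid. Aliquots were incubated with 0.1 mM primary amine for 20 min at 37 °C with stirring. Reactions were stopped with cold acetone containing AM404-d4 internal standard, and conjugates were measured by LC-MS/MS. n = 5–7.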

[17] = system: Mus musculus; assay: Antipyretic activity against LPS-induced C57BL/6 mouse model of hyperthermia assessed as reduction in body temperature at 30 mg/kg, ip measured after 75 mins; format: functional, organism-based; outline: as §4
[18] = molecular target: T1, Fatty-acid amide hydrolase 1 (Mus musculus, UniProt O08914); assay: Substrate activity at FAAH in FAAH+/+ mouse brain assessed as N-arachidonoyl conjugate level per g protein at 0.1 mM measured after 20 mins by LC-MS/MS analysis; format: ADME, tissue-based; settings: 100 µM; outline: as §5
T1 sequence (O08914 whole entry): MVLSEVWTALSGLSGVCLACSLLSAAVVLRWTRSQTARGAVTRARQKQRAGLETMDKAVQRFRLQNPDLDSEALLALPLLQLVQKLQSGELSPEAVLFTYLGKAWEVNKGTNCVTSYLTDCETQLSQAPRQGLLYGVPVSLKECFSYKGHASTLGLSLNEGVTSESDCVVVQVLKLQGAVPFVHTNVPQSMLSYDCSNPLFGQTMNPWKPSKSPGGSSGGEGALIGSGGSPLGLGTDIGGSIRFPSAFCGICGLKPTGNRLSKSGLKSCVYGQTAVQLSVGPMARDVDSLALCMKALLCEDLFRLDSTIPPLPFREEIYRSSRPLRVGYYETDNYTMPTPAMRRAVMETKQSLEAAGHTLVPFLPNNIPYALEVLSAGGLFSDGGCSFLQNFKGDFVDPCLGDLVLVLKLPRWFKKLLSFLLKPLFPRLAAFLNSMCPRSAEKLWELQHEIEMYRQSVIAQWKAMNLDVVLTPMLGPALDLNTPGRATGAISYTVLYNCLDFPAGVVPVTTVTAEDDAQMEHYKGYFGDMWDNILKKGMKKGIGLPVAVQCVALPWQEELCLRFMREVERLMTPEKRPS

[19] = system: Mus musculus; assay: Antipyretic activity against LPS-induced C57BL/6 mouse model of hyperthermia assessed as PGF2alpha level in diencephalon at 30 mg/kg, ip measured after 40 mins by LC-MS/MS analysis relative to control; format: functional; outline: as §1
[20] = system: Mus musculus; assay: Antipyretic activity against LPS-induced C57BL/6 mouse model of hyperthermia assessed as PGE2 level in diencephalon at 30 mg/kg, ip measured after 40 mins by LC-MS/MS analysis relative to control; format: functional; outline: as §1
[21] = Prodrug conversion in FAAH-/- mouse brain assessed as N-arachidonoyl conjugate level per g protein at 100 mg/kg, ip measured after 20 mins by LC-MS/MS analysis; format: ADME, organism-based; parameters: unit: pmol/g protein; settings: in vivo
Outline: (§6)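 FAAH+/+ and FAAH-/- mice (both sexes) received the primary amine i.p. in saline (sometimes with 5% DMSO). Brains were collected 20 min later, frozen, and homogenized in Tris/EDTA/ascorbate with 10 μM MAFP. N-arachidonoyl conjugates were quantified by positive-ion LC-MS/MS and normalized to protein.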

[22] = system: Mus musculus; assay: Antipyretic activity against LPS-induced C57BL/6 mouse model of hyperthermia assessed as 6-keto-PGF1alpha level in diencephalon at 30 mg/kg, ip measured after 40 mins by LC-MS/MS analysis relative to control; format: functional; outline: as §1
[23] = Prodrug conversion in FAAH+/+ mouse brain assessed as N-arachidonoyl conjugate level per g protein at 100 mg/kg, ip measured after 20 mins by LC-MS/MS analysis; format: ADME, organism-based; parameters: unit: pmol/g protein; settings: in vivo; outline: as §6
[24] = system: Mus musculus; assay: Hepatotoxicity in C57BL/6 mouse assessed as change in ALT/AST ratio at 300 mg/kg, ip measured after 12 hrs; format: functional; outline: as §3
[25] = system: Mus musculus; assay: Antipyretic activity against LPS-induced C57BL/6 mouse model of hyperthermia assessed as TXB2 level in diencephalon at 30 mg/kg, ip measured after 40 mins by LC-MS/MS analysis relative to control; format: functional; outline: as §1

CC(=O)Nc1ccc(O)cc1 [ACETAMINOPHEN]
Activity [1]: 13%
Activity [2]: 36%
Activity [3]: 9%
Activity [4]: 17%
Activity [5]: 18%
Activity [6]: 8%
Activity [7]: 18%
Activity [8]: 15%
Activity [9]: Toxic
Activity [10]: 10%
Activity [11]: Toxic
Activity [12]: 25%
Activity [13]: Active
Activity [14]: 19%
Activity [15]: 12%

Nc1ccc(O)cc1 [4-AMINOPHENOL]
Drug metabolism [16]: 0.05 nmol/g
Activity [17]: inactive
Drug metabolism [18]: 8.8 nmol/g
Activity [19]: 81%
Activity [20]: 44%
Activity [9]: Non-Toxic
Drug metabolism [21]: 24 pmol
Activity [22]: 60%
Activity [11]: Non-Toxic
Drug metabolism [23]: 1002 pmol
Ratio [24]: >1
Activity [25]: 60%
